Assay outcomes as filed in PubChem BioAssay.
IDH1 R132H inh – IDH1 R132H (human) inhibition; O75874; IDH1 R132H reductase, diaphorase/resazurin fluorescence, 60 min; inhibition, % at 10 µM; hit rate 0.18% among 70,000; AID 624101; in the data active = inhibition above about 34%; inconclusive = no clear call, values can overlap the other calls; inactive = below about 11%;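 also: 0% = DMSO and 100% = no enzyme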
Target sequence (O75874 whole entry R132H): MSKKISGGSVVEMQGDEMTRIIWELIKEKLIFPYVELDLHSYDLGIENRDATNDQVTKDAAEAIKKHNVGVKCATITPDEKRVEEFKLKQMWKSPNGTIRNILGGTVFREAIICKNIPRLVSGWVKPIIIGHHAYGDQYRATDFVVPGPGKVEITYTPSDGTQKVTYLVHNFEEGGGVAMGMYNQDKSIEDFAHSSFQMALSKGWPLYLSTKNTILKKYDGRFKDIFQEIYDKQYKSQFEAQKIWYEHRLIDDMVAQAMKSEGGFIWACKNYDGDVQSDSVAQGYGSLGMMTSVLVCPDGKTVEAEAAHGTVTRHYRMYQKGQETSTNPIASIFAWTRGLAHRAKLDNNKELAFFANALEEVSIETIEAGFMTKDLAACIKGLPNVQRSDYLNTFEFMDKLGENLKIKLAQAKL
GASC1 inh – blocks human GASC-1 (KDM4C) demethylase activity; Q9H3R0; GST-KDM4C 2-372, H3K9me3 peptide, LANCE TR-FRET; inhibition, % at 12.5 µM; hit rate 0.15% among 96,000;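 active = mean replicate inhibition above about 25%, with at least 55% of replicates also reaching it, limit read from the data, passing the limit was not always enough; inconclusive = only one of those two conditions met; inactive = neither condition met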
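System: N-terminal GST-fused human GASC-1 (KDM4C) fragment, residues 2-372 / Amount: 10 nM GST-KDM4C in enzyme reaction / Also added: H3K9me3 peptide with Fe(II)/2OG / Times: 30 min demethylation and 1 h detection at room temperature / Signal: LANCE TR-FRET / Read-out basis: Fall in 671/618 emission ratio as inhibition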
T cruzi growth-1 – inhibitors of T. cruzi proliferation; T. cruzi beta-gal in NIH3T3, GalScreen luminescence, 90 h; inhibition, % at 8.34 µM; hit rate 5.9% among 77,000; AID 624255;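 active = mean inhibition above about 93%, with at least 55% of replicates each passing it, limit read from the data, passing the limit was not always enough; inconclusive = only one of those two conditions holds; inactive = neither condition holds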
T cruzi growth-2 – blocks T. cruzi growth in NIH3T3 host cells. shares compounds with T cruzi growth-1. T. cruzi beta-gal in NIH3T3, GalScreen luminescence, 90 h. inhibition, % at 8.35 µM. hit rate 72% among 5,600;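 active = mean replicate inhibition above about 95% and at least 55% of replicates individually reaching it, limit read from the data; inconclusive = only one of the two criteria is met; inactive = neither criterion is met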
T cruzi growth-3 – inhibitors of T. cruzi proliferation | shares compounds with T cruzi growth-1 | T. cruzi beta-gal in NIH3T3, GalScreen luminescence, 90 h | inhibition, % at 2.09 µM | hit rate 21% among 5,600;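 active = mean inhibition above about 95%, with at least 55% of replicates also reaching it, limit read from the data; inconclusive = meets just one of the two conditions; inactive = meets neither condition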;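 also: plate controls were neutral control median for no effect and positive control median for full effect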
NIH3T3 tox – NIH/3T3 (mouse) viability loss. shares compounds with T cruzi growth-1. NIH/3T3 viability, CellTiter-Glo ATP luminescence, 90 h. cytotoxicity (signal decrease), % at 8.35 µM. hit rate 14% among 5,600;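 active = mean signal decrease across replicates above about 35% based on untreated-well scatter, with enough replicates individually passing, limit read from the data; inconclusive = no rule stated though some were filed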;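 also: 0% = median of neutral control wells and 100% = median of positive control wells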
3T3 cytotox 2 – kills mouse NIH/3T3 fibroblasts; shares compounds with T cruzi growth-1; NIH/3T3 viability, CellTiter-Glo ATP luminescence, 90 h; inhibition, % at 24.9 µM; hit rate 56% among 5,600;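 active = mean loss of cell viability signal at or above a set limit, and enough replicates individually reaching it; inconclusive = meets only the mean limit or only the replicate share; inactive = meets neither condition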;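 also: 0% = median of neutral control wells and 100% = median of positive control wells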
Numbers without * were called inactive; ? = inconclusive; · = not tested or not shown. Many of the other results were omitted from the sample, so hits are more common in it than they were.

SMILES | IDH1 R132H inh | GASC1 inh | T cruzi growth-1 | T cruzi growth-2 | T cruzi growth-3 | NIH3T3 tox | 3T3 cytotox 2
COc1ccc2c3c([nH]c2c1)[C@H](CO)N(C(=O)c1ccc(F)cc1)CC31CCN(C)CC1 | · | -1 | · | · | · | · | ·
O=C(Nc1ccc(F)cc1)N1CCCCN2[C@@H](CO)[C@H](c3ccc(C#Cc4ccccc4)cc3)[C@@H]2C1 | · | -1 | 123* | 99* | 111* | 117* | 105*
COc1cccc(-c2ccc([C@@H]3[C@H]4CN(S(=O)(=O)c5cccs5)CCCCN4[C@H]3CO)cc2)c1 | · | -3 | 81 | · | · | · | ·
C[C@H](CO)N1C[C@H](C)[C@H](CN(C)C(=O)c2cccnc2)Oc2cc(C#CC3CC3)ccc2S1(=O)=O | 0 | 2 | 5 | · | · | · | ·
CN1C(=O)c2cc(NC(=O)Nc3cccc(Cl)c3)ccc2OC[C@@H]2O[C@H](CC(=O)O)CC[C@H]21 | · | 0 | -168 | · | · | · | ·
C[C@H](NC(=O)C[C@H]1C=C[C@H](NC(=O)C2CCOCC2)[C@H](CO)O1)c1ccccc1 | 0 | 0 | 98* | -13 | -77 | -3 | -14
Cc1ccc(-c2ccc3c(c2)O[C@H](CN(C)C(=O)NC(C)C)[C@H](C)CN([C@H](C)CO)S3(=O)=O)cc1 | 0 | 2 | 32 | · | · | · | ·
C[C@@H]1CN([C@@H](C)CO)C(=O)c2cccc(NC(=O)c3nc4ccccc4s3)c2O[C@@H]1CN(C)Cc1ccccc1 | · | -2 | 88 | · | · | · | ·
C[C@H](CO)N1C[C@H](C)[C@@H](CN(C)Cc2ccc(Oc3ccccc3)cc2)Oc2ccc(NC(=O)Nc3ccc(F)cc3)cc2C1=O | 2 | 0 | 60 | · | · | · | ·
C[C@@H]1CN([C@@H](C)CO)C(=O)c2cc(-c3cccc(C#N)c3)cnc2O[C@@H]1CN(C)C(=O)C1CC1 | · | 1 | 32 | · | · | · | ·
Cc1ccc(N(C(C)C(=O)Nc2ccc(I)cc2C)S(C)(=O)=O)cc1C (stereo unspecified) | 0 | · | · | · | · | · | ·
Cc1cccc(-c2ccc([C@H]3[C@H](CO)N4CCCCN(C(=O)c5ccc6c(c5)OCO6)C[C@@H]34)cc2)c1 | · | 0 | 114* | 103* | 49 | 33 | 103*
CCn1c(SCC(=O)Nc2ccccc2C)nnc1-c1ccco1 | 0 | · | · | · | · | · | ·
O=C(C[C@H]1CC[C@@H]2[C@H](COC[C@@H](O)CN2Cc2ccncc2)O1)NCC1CC1 | · | 2 | -24 | · | · | · | ·
CC(C)CC#Cc1ccc2c(c1)O[C@H](CN(C)Cc1cncnc1)[C@H](C)CN([C@@H](C)CO)S2(=O)=O | -10 | -1 | 50 | · | · | · | ·
COc1ccc(C#Cc2cnc3c(c2)C(=O)N([C@@H](C)CO)C[C@H](C)[C@H](CN(C)C(C)=O)O3)cc1 | -1 | 2 | 88 | · | · | · | ·
CCC(=O)Nc1ccc2c(c1)OC[C@H](C)N(Cc1cccc(F)c1)C[C@@H](C)[C@H](OC)CN(C)C2=O | 0 | -1 | 22 | · | · | · | ·
CCC(=O)N1CCCCN2[C@@H](CO)[C@@H](c3ccc(-c4cccnc4)cc3)[C@@H]2C1 | · | 0 | 96* | 90 | 86 | -7 | -24
C[C@H](CO)N1C[C@H](C)[C@H](CN(C)S(=O)(=O)c2ccccc2)OCCCC[C@H](C)Oc2ccc(NC(=O)Nc3ccc(C(F)(F)F)cc3)cc2C1=O | 0 | 0 | 104* | 105* | 109* | 1 | 23
Cc1ccccc1S(=O)(=O)N1CCCCN2[C@H](C1)[C@H](c1ccc(C#CCN(C)C)cc1)[C@@H]2CO | · | 5 | 98* | 110* | 47 | 22 | 83*
O=C(C[C@H]1CC[C@@H](NS(=O)(=O)c2ccc(F)cc2)[C@@H](CO)O1)N1CCc2ccccc2C1 | 0 | -1 | -10 | · | · | · | ·
COCC(=O)Nc1ccc2c(c1)OC[C@@H](C)N(C(=O)Cc1ccccn1)C[C@@H](C)[C@@H](OC)CN(C)C2=O | 0 | 0 | 9 | · | · | · | ·
CN1C(=O)c2cc(NC(=O)c3ccc(F)c(F)c3)ccc2OC[C@H]2O[C@H](CC(=O)N[C@H]3CCN(Cc4ccccc4)C3)CC[C@H]21 | · | -2 | 102* | 107* | 65 | 5 | 22
